# The entries come from a sample that favours hits as a whole.
# RORA inh: inhibitors of human nuclear receptor RORA; P35398; CHO-K1 Gal4-RORA LBD luciferase reporter, luminescence; inhibition, % at 10 µM; hit rate 0.43% among 65,000; AID 561;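 active means inhibition above the mean of all tested compounds plus 3 SD, cut at about 52% in these data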;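 further: 0% = RORA-transfected cells with DMSO and 100% = mock-transfected cells lacking RORA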
# Target sequence (P35398 whole entry, looked up, the tested form may be a part): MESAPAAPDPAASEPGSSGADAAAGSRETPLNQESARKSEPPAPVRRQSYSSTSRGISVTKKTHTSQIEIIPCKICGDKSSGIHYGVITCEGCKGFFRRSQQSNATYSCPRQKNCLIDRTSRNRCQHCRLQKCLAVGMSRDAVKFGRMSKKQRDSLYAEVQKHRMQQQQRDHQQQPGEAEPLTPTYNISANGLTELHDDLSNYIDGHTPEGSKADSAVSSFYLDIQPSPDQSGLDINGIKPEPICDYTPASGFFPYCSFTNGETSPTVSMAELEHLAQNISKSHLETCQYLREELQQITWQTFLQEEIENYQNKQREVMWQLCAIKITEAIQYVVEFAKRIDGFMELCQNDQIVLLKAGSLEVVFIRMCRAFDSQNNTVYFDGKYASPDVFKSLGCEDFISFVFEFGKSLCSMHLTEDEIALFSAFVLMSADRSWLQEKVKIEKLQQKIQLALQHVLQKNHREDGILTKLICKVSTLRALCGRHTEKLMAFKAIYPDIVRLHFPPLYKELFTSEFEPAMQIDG
#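 Test system: CHO-K1 cells with Gal4-hRORA LBD fusion and pG5-luc reporter / Compound: single concentration per compound, 10 µM final / Schedule: 20 h compound treatment, 37 °C / Signal: luminescence from basal luciferase reporter expression / Read-out: % inhibition / Control set: mock-transfected cells as 100%, +RORA DMSO cells as 0% / Replicates: tested once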
# * marks the source's active call; other numbers are inactive results.
SMILES,RORA inh
COc1ccccc1-c1nnc(NC(=O)c2ccc(S(=O)(=O)N(C)C)cc2)o1,-7.2
O=C(CSc1nnnn1C1CC2CCC1C2)Nc1ccnc2ccccc12 (stereo not given),84.6*
COc1ccc(Nc2nc(C)cc(C)c2C#N)cc1,-4.4
Cc1cc(NC(=O)c2ccco2)ncc1NC(=O)Cc1ccccc1,-56.9
Cc1noc(C)c1S(=O)(=O)Nc1ccc(C(=O)N2CCN(c3ccc(Cl)cc3)CC2)cc1,60.4*
CCOC(=O)C1CCCN(C(=O)C2CCN(S(=O)(=O)c3cnc[nH]3)CC2)C1 (stereo not given),9.5
COC(=O)c1ccc(CSc2nc3c(c(=O)n2-c2ccc(Br)cc2)SCC3)o1,-5.1
COC(=O)/C(=C1/Oc2cc(C)oc(=O)c2S1)C(F)(F)F,94.7*
COC(=O)c1ccc(CSc2nc3scc(-c4cccs4)c3c(=O)[nH]2)o1,-6.9
CCCc1ccc(OCc2ccc(C(=O)N3CCN(c4ccccn4)CC3)o2)c(OC)c1,-49.7
Cc1cc(C)n(-c2ccc(C(=O)Nc3ccc4c(c3)OCCO4)cc2)n1,-75.3
Cn1nc(CC(=O)Nc2ccc(N3CCN(C(=O)OC(C)(C)C)CC3)cc2)c2ccccc2c1=O,85.9*
O=C(Nc1nc2ccccc2[nH]1)c1ccc(F)cc1,53.6*
Cc1cc(C)nc(SCC(=O)Nc2ccc(N3CCOCC3)c(Cl)c2)n1,53.1*
NC(=O)CSc1nc2sc3c(c2c2ncnn12)CCCC3,-22.8
Cc1ccc2nc(-c3ccccc3)cn2c1,89.1*
Brc1cccc(C2CC(c3ccccc3)n3nnnc3N2)c1 (stereo not given),-5.1
CCCCNc1ncnc2c1cnn2-c1ccc(Cl)cc1,-109.3
COc1ccc(NC(=O)CC2Oc3ccccc3NC2=O)cc1 (stereo not given),10.5
COc1ccc(-c2cn3c(C)c(C(=O)NC(C)(C)C)sc3n2)cc1,-56.0
COc1cc(C(=O)Nc2nnc(C)s2)cc(OC)c1OC,23.2
CCCCc1nc2n[nH]c(N)c2c2c1CCCC2,28.2
COc1cccc(Nc2nc(-c3sc(N)nc3C)cs2)c1,-26.7
COc1cccc(C(=O)c2sc(NC(C)C)nc2N)c1,57.4*
Cc1cc(C(=O)CN2C(=O)NC3(CCCc4ccccc43)C2=O)c(C)n1Cc1cccs1 (stereo not given),-30.5
SMILES,RORA inh
CCOC(=O)N1CCC(N(C(=O)Nc2ccc(CC)cc2)C(C)CC)CC1 (stereo not given),14.7
CN(CC(=O)Nc1nccs1)S(=O)(=O)c1ccc(F)cc1,-5.9
N#Cc1c(NC(=O)CSc2ncnc3sccc23)oc(-c2ccco2)c1-c1ccco1,0.2
COc1ccc(-c2csc(N3CCOCC3)n2)cc1OC,-60.9
Cc1oc(-c2ccc3c(c2)OCCO3)cc1C(=O)NC(CCC(=O)O)C(=O)O (stereo not given),-1.0
Clc1ccc(-n2ncc3c(NCC4CCCO4)ncnc32)cc1 (stereo not given),-96.4
CCOC(=O)c1cnc(=O)[nH]c1C,2.7
CCN(C(=O)c1cccs1)c1nnc(-c2ccncc2)s1,-0.2
COc1nc(-c2ccccc2)cc(-c2ccc(OC)c(OC)c2)n1,-13.0
COc1ccc(OC)c(-n2nnnc2SCC(=O)Nc2ccc(C(=O)N3CCCCC3)cc2)c1,-6.9
Clc1ccc(C2=Nn3c(nnc3-c3n[nH]c4c3CCC4)SC2)cc1,17.2
Cc1noc(C(=O)Nc2ccc3c(c2)OCO3)c1Cl,-65.0
Cc1ccc2nc(C(F)(F)F)c(C#N)c(N)c2c1,57.2*
CCN1CCN(C(=O)c2cc3nc(-c4ccccc4)cc(C(F)(F)F)n3n2)CC1,10.8
CCOC(=O)Nc1ccc2c(c1)N(C(=O)N1CCN(C)CC1)c1ccccc1S2,-9.1
CCOC(=O)N1CCN(C(=O)CCc2ccc(S(=O)(=O)NCCc3ccccc3)cc2)CC1,6.4
CCCCC(=O)Nc1ccc(N2CCN(C(=O)CC)CC2)cc1,10.5
c1ccc(Cc2nc(-c3ccccn3)no2)cc1,-61.2
Cc1cccc(-n2ncc3c(NCCCO)ncnc32)c1,-83.1
Cc1ccccc1NC(=O)c1cnc2ccccn2c1=O,53.5*
COc1ccc2c(c1)sc1nc(-c3ccccc3)cn12,92.3*
CC(C)OC(=O)CSc1nnnn1-c1ccc2c(c1)OCCO2,-54.1
CCOC(=O)C1C(C)=CC(=O)CC1c1ccco1 (stereo not given),-3.3
CCCC(=O)Nc1nc2ccc(OC)cc2s1,-56.0
Cn1cccc1CNC(=O)Nc1ccc(Cl)c(Cl)c1,-59.6
SMILES,RORA inh
Cc1nnc(SCC(=O)N2CCc3ccccc32)s1,-21.2
Cc1ccc2c(CSc3nnc(C4CC4)n3N)cc(=O)oc2c1C,2.7
CC(OC(=O)c1ccco1)C(=O)NCc1cccs1 (stereo not given),10.0
Nc1cc(C2CCCC2)nn1-c1ccccc1,-61.6
Cc1ccc(-c2noc(CCC(=O)NCc3ccc4c(c3)OCO4)n2)cc1,25.0
COc1ccccc1C(=O)Nc1ccccn1,-44.7
